# Assay outcomes from PubChem BioAssay.
# TAAR1 agonist: human TAAR1 agonism; Q96RJ0; CHO RD-HGA16 TAAR1, Fluo-8 calcium fluorescence; vehicle wells 0%, saturating PEA agonist 100%; activation, % at 3 µM; 0.99% of 360,000 active;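 active means activation above the mean activation of all test compounds in the run plus 3 SD, cut at about 38% in these data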
# Target sequence (Q96RJ0 whole entry, looked up): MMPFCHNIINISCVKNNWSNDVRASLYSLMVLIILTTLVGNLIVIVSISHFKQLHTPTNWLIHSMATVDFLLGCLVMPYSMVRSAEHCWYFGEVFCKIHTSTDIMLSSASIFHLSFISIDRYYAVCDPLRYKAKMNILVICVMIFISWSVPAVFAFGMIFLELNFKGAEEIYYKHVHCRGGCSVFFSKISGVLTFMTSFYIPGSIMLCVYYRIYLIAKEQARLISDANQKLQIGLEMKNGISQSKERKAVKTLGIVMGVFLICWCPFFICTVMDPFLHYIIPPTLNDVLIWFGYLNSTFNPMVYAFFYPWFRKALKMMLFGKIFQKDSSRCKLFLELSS
#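 Benchmarks: low control DMSO, high control PEA (EC100); System: CHO RD-HGA16 cells carrying human TAAR1 plus Gα16; Detection: Fluo-8 fluorescence, 5 s baseline then 140 s kinetic read; Schedule: 17-24 h plating, Fluo-8 75 min 37 °C, 30 min RT; Read-out basis: % activation from peak over basal fluorescence ratio, DMSO-to-PEA scaled.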
# OX1R antag-1: blocks the human orexin 1 receptor; O43613; OX1R-expressing cells, FRET antagonist read-out; inhibition, % at 6.6 µM; 1.8% of 330,000 active; in the data active means inhibition mostly above about 38%, no sharp cut-off; inactive means mostly below about 40%;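 further: 0% = agonist challenge alone and 100% = reference antagonist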
# CHO parental Ca: counter-screen for OX1R antagonists: effect in parental CHO cells. parental CHO-K1, ATP-induced calcium, Fluo-8 fluorescence. 0.63% of 330,000 active. inhibition, % at 5.6 µM. AID 463079;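 active means inhibition above that plate's mean sample inhibition plus 3 SD, cut at about 26% in these data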;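 further: 0% = ATP-challenged DMSO wells and 100% = DMSO wells without ATP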
#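 Material: parental CHO cells / Compound: single nominal dose of 5.6 µM per compound / Signal: Fluo-8 fluorescence / Replicates: singlicate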
# TAAR1 antagonist: antagonists of human TAAR1; Q96RJ0; CHO RD-HGA16 TAAR1, Fluo-8 calcium fluorescence, antagonist; inhibition, % at 3 µM; 1.5% of 360,000 active; AID 624466;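 active means inhibition above a per-plate cutoff, the mean inhibition of test compounds on that plate plus 3 SD, cut at about 49% in these data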;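 further: 0% = DMSO plus EC80 beta-PEA response and 100% = DMSO alone without agonist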
#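 Material: RD-HGA16 CHO cells with stable hTAAR1 and Gα16; Dosing: single nominal final test compound concentration of 3 µM; Schedule: seeding 17-24 h prior, 75-min 37 °C, 30-min RT dye loading; Detection: kinetic Fluo-8 calcium fluorescence measurement; Measure: % inhibition from peak post-agonist over basal fluorescence ratio; Benchmarks: vehicle and agonist controls.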
# GalR3 antag: antagonists of human GalR3; inhibition, % at 3 µM; HEK293 GalR3-CNG cAMP membrane potential fluorescence; galR3 body fused to GalR1 C-terminus; AID 651719; 0.44% of 360,000 active;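 active means inhibition above the screen-wide average plus 3 SD, cut at about 13% in these data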;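 further: forskolin and galanin both at EC90 stimulate the cells; cAMP rise reported by CNG channel membrane potential dye signal; 0% = forskolin plus galanin with DMSO and 100% = forskolin alone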
# Target sequence (O60755 1-299 limits assumed): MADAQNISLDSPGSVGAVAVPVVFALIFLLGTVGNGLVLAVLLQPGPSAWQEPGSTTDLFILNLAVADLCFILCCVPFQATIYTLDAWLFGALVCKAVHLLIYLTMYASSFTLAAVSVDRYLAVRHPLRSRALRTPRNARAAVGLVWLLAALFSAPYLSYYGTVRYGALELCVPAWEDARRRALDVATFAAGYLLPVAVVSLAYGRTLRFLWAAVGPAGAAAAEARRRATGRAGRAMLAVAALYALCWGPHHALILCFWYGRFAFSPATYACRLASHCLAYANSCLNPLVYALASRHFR
# OX1R antag-2: antagonists of human orexin 1 receptor; O43613; CHO/OX1R cells, Fluo-8 calcium fluorescence, orexin A; inhibition, % at 5 µM; 0.43% of 330,000 active; AID 434989;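 active means inhibition above its plate's threshold, mean inhibition of all tested compounds on the plate plus 3 SD, cut at about 37% in these data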;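 further: 0% = orexin A challenge wells and 100% = SB-334867-A antagonist wells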
# The depositor's hits bear a star; x = not tested or not shown; ! = not active in a repeat. Shown are actives, neighbours in structure and some others; about 4.2% of the full set was active somewhere.
SMILES,TAAR1 agonist,OX1R antag-1,CHO parental Ca,TAAR1 antagonist,GalR3 antag,OX1R antag-2
Cc1cc(Br)ccc1OCCN1CC(C)OC(C)C1 (stereo unspecified),2,23,-8,-28,-5,-12
Cc1ccc(N(C)S(=O)(=O)c2ccc3c(c2)CC(C)N3C(=O)C2CC2)cc1 (stereo unspecified),-1,4,-1,49*,-1,-29
COC(=O)C1=C(C)N(Cc2ccccc2)C(=NCc2cccc(C(F)(F)F)c2)N[C@H]1c1cccc(C(F)(F)F)c1,x,2,10,x,x,18
Clc1ccc(Cc2ccc(Cl)nn2)c(Cl)c1,3,18,-3,-2,-5,-21
CCOCC(=O)Nc1c(C(=O)N2CCN(c3ncccn3)CC2)oc2ccccc12,6,5,-2,20,-6,-14
Cc1ccc(S(=O)(=O)N2CCCc3ccccc32)cc1C,3,5,30*,23,-9,-16
Cc1cc(NC(=O)CCSc2nc(-c3ccco3)cc(C(F)(F)F)n2)no1,8,10,-9,12,2,-23
CN(c1ccccc1)C1CCCCC1NS(=O)(=O)c1ccc(Cl)cc1 (stereo unspecified),2,6,-14,15,-7,9
CCCc1nc(NCCO)c(C#N)c2c1CCCC2,3,7,-15,-54,-2,-28
Oc1c(Br)cc(Br)cc1C=Nc1cccc2ncccc12,1,54*,-4,-4,-6,-11
COc1cc(C(=O)ON=C2C3CC4CC(C3)CC2C4)cc(OC)c1OC,5,1,-15,2,-10,-22
CC(C)C(=O)NC(c1ccc([N+](=O)[O-])cc1)c1c(O)ccc2ccccc12 (stereo unspecified),8,27,18,36,-7,5
NC(=O)c1ccc(N2CCN(c3ccccc3O)CC2)c([N+](=O)[O-])c1,11,30,8,1,-2,1
COC(C)(C)c1cc(C(C)(C)C)nc(N)n1,3,5,-3,8,-6,-12
N=c1c(C(=O)NC2CCCC2)cc2c(=O)n3ccccc3nc2n1CCCN1CCOCC1,-1,45*,-1,-3,-9,-14
COC(=O)c1ccccc1OC(=O)c1cc2ccccc2oc1=O,0,31*,-7,-16,-6,-29
Cn1c(=O)c2c(nc(NCc3ccc4c(c3)OCO4)n2Cc2ccccc2)n(C)c1=O,12,27,-6,5,-1,-12
Cc1cccc2sc(N(CCCN(C)C)C(=O)c3ccc(S(=O)(=O)N4CCc5ccccc5C4)cc3)nc12,39*,16,-12,33,-6,-13
CCCCc1c(-c2cccc(OC)c2)ncn1CCc1ccccc1OC,22,x,x,56*,-8,x
CCNc1sc(C(=O)c2cccs2)c(N)c1-c1nc2ccccc2s1,6,42,-15,19,-5,-42
COc1cc2sc3cc(NCC[C@@H]4CCCN4C)ccc3c(=O)c2cc1OC,3,23,-17,-6,-2,-2
COC(=O)c1ccc(/C=N/NC(=O)c2ccccc2Cl)cc1,1,8,-13,14,0,3
Nc1ccc2cc3[nH]c4cc(N)ccc4c3nc2c1,78*,x,x,63*,-6,x
COc1cccc(NC(=O)CN(C)C(=O)c2ccccc2Sc2ccccc2C#N)c1,7,39*,-14,17,-2,24
Cc1cc([N+](=O)[O-])nn1CC(=O)NNC(=S)Nc1ccc([N+](=O)[O-])cc1,8,13,0,9,-8,-7
SMILES,TAAR1 agonist,OX1R antag-1,CHO parental Ca,TAAR1 antagonist,GalR3 antag,OX1R antag-2
O=[N+]([O-])c1ccc2nc(/C=C/c3ccc(Cl)cc3)[nH]c2c1,4,77*,29*,53*,-3,13
CCCCCc1ccc(C2=NNC(=O)CC2)cc1,4,-1,2,-18,-2,-3
O=C(O)CSc1nnc(-c2cccc(S(=O)(=O)N3CCCCC3)c2)o1,1,2,-5,0,-5,-11
O=C(c1ccco1)N1CCN(C(=O)C23CC4CC(CC(C4)C2)C3)CC1,1,7,5,20,-2,-14
CCC(=O)Nc1cccc(NC(=S)NC(=O)Cc2ccccc2)c1,11,13,-16,8,-1,-7
Cc1ccc(O)c(C2=Nc3ccccc3N=C(c3ccc([N+](=O)[O-])cc3)C2)c1,41*,9,-4,23,2,-8
O=[N+]([O-])c1ccc(Cl)c(S(=O)(=O)/N=C(/c2ccccc2)N2CCOCC2)c1,-1,51*,-4,-19,-4,-19
CC(C)Cn1c(N)c(C(=O)COC(=O)CCc2nc3ccccc3s2)c(=O)n(C)c1=O,13,35,34*,37,-3,40
O=[N+]([O-])c1cncc([N+](=O)[O-])c1Nc1cccc(O)c1,2,56*,-6,-8,-9,4
O=C(CN1C(=O)NC(CCc2ccccc2)C1=O)Nc1ccc(F)c(F)c1F (stereo unspecified),44*,-3,-7,19,-4,-1
O=S(=O)(CCSc1nc2ccccc2s1)c1nc2ccccc2s1,2,53*,-13,14,-7,16
CCn1c(/C=C/c2ccccc2)nc2ccccc21,12,48*,-29,11,-7,-11
CN(C(=O)/C=C/c1ccc(F)cc1)C1CCCCC1,0,28,-16,-31,-1,-21
O=C(/C=C/c1ccc([N+](=O)[O-])s1)N1CCCC1,4,52*,-15,-1,-8,-18
CCCNC(=O)COc1ccc(S(=O)(=O)Nc2ccc(C)cc2)cc1,40*,5,-9,-24,-7,-10
CCOc1ccccc1CNS(=O)(=O)c1ccc(-c2cnc(C3CC3)o2)cc1,4,45,33*,58*,12,24
COc1ccc(Cc2nnc(NC(=O)CSc3ccc(C)cc3)s2)cc1OC,112*,11,-42,87*,x,-62
c1ccc2oc(-c3[nH]ncc3CN3CCSCC3)cc2c1,1,14,-13,12,-6,-16
Cc1ccc(-c2cc(C(=O)Nc3cccc(S(=O)(=O)N(C)C)c3)c3ccccc3n2)o1,29,14,3,58*,-6,-9
COc1ccccc1Nc1c([N+](=O)[O-])cncc1[N+](=O)[O-],-1,57,-3,13,-6,2
CCC(=O)Nc1ccc2nc3c(=O)[nH]c(=S)[nH]c3nc2c1,3,65*,-1,0,-9,-8
COc1ccc(C(C)NCCC(c2ccc(OC(C)C)cc2)c2ccccc2OC)cc1 (stereo unspecified),44*,x,x,8,-9,x
